Laboratory results: ChEMBL document CHEMBL1255429, “Efflux pumps are involved in the defense of Gram-negative bacteria against the natural products isobavachalcone and diospyrone” (2010)

Assays:
Assay type in all cases: functional
[1] = test system: Enterobacter cloacae; test: Antimicrobial activity against Enterobacter cloacae Ec1194 after 18 hrs by rapid INT colorimetric assay in presence of efflux pump inhibitor phenylalanine arginine; details: Ec1194, 18 h
How it was run: (§1)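 Broth microdilution MIC in Mueller-Hinton broth with PAßN at a final 20 μg/ml throughout. Twofold dilutions of sample from DMSO-MHB stock; inoculum 1.5 × 10^6 CFU/ml; 18 h at 37°C, final DMSO <2.5%. Growth read by INT (0.2 mg/ml, 30 min, 37°C). MIC taken as lowest concentration with no pink colour.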

[2] = test system: Klebsiella pneumoniae; test: Antimicrobial activity against Klebsiella pneumoniae KP63 after 18 hrs by rapid INT colorimetric assay; details: KP63, 18 h
How it was run: (§2)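 Strains precultured overnight on Mueller-Hinton agar. Sample dissolved in DMSO-MHB, twofold serial dilutions in MHB, inoculum 1.5 × 10^6 CFU/ml; final DMSO below 2.5%. Incubated 37°C 18 h, then 0.2 mg/ml INT added, 30 min at 37°C. MIC = lowest concentration preventing yellow-to-pink change (complete growth inhibition). DMSO-only wells as negative control.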

[3] = test system: Klebsiella aerogenes; test: Antimicrobial activity against Enterobacter aerogenes EA5 after 18 hrs by rapid INT colorimetric assay in presence of efflux pump inhibitor phenylalanine arginine; details: EA5, 18 h
[4] = test system: Pseudomonas aeruginosa; test: Antimicrobial activity against Pseudomonas aeruginosa PAO1 after 18 hrs by rapid INT colorimetric assay; details: PAO1, 18 h
How it was run: (§3)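 Strains precultured overnight on Mueller-Hinton agar. Samples dissolved in DMSO-MHB, serially diluted twofold in MHB, inoculum 1.5 × 10^6 CFU/ml in MHB added; 37°C, 18 h; final DMSO <2.5%. 0.2 mg/ml INT then added, 30 min at 37°C. MIC = lowest concentration preventing yellow-to-pink reduction, i.e. complete growth inhibition.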

[5] = test system: Escherichia coli; test: Antimicrobial activity against tetracycline-resistant Escherichia coli AG100A after 18 hrs by rapid INT colorimetric assay; how it was run: as §3
[6] = test system: Klebsiella aerogenes; test: Antimicrobial activity against Enterobacter aerogenes EA-CM64 after 18 hrs by rapid INT colorimetric assay in presence of efflux pump inhibitor phenylalanine arginine; details: EA-CM64, 18 h
[7] = test system: Klebsiella pneumoniae; test: Antimicrobial activity against Klebsiella pneumoniae KP63 after 18 hrs by rapid INT colorimetric assay in presence of efflux pump inhibitor phenylalanine arginine; details: KP63, 18 h
[8] = test system: Escherichia coli; test: Antimicrobial activity against Escherichia coli ATCC 8739 after 18 hrs by rapid INT colorimetric assay; details: ATCC 8739, 18 h; how it was run: as §3
[9] = test system: Pseudomonas aeruginosa; test: Antimicrobial activity against Pseudomonas aeruginosa PA124 after 18 hrs by rapid INT colorimetric assay in presence of efflux pump inhibitor phenylalanine arginine; details: PA124, 18 h
[10] = test system: Klebsiella aerogenes; test: Antimicrobial activity against Enterobacter aerogenes EA27 after 18 hrs by rapid INT colorimetric assay in presence of efflux pump inhibitor phenylalanine arginine; details: EA27, 18 h
[11] = test system: Escherichia coli; test: Antimicrobial activity against tetracycline-resistant Escherichia coli AG102 after 18 hrs by rapid INT colorimetric assay in presence of efflux pump inhibitor phenylalanine arginine; details: AG102, 18 h; how it was run: as §1
[12] = test system: Klebsiella aerogenes; test: Antimicrobial activity against Enterobacter aerogenes EA27 after 18 hrs by rapid INT colorimetric assay; details: EA27, 18 h; how it was run: as §2
[13] = test system: Escherichia coli; test: Antimicrobial activity against Escherichia coli ATCC 10536 after 18 hrs by rapid INT colorimetric assay; details: ATCC 10536, 18 h; how it was run: as §2
[14] = test system: Escherichia coli; test: Antimicrobial activity against Escherichia coli AG100 after 18 hrs by rapid INT colorimetric assay; details: AG100, 18 h; how it was run: as §3
[15] = test system: Klebsiella aerogenes; test: Antimicrobial activity against Enterobacter aerogenes EA3 after 18 hrs by rapid INT colorimetric assay in presence of efflux pump inhibitor phenylalanine arginine; details: EA3, 18 h
[16] = test system: Escherichia coli; test: Antimicrobial activity against Escherichia coli ATCC 8739 after 18 hrs by rapid INT colorimetric assay in presence of efflux pump inhibitor phenylalanine arginine; details: ATCC 8739, 18 h; how it was run: as §1
[17] = test system: Klebsiella aerogenes; test: Antimicrobial activity against Enterobacter aerogenes EA5 after 18 hrs by rapid INT colorimetric assay; details: EA5, 18 h; how it was run: as §2
[18] = test system: Klebsiella aerogenes; test: Antimicrobial activity against Enterobacter aerogenes ATCC 13048 after 18 hrs by rapid INT colorimetric assay; details: ATCC 13048, 18 h; how it was run: as §2
[19] = test system: Klebsiella aerogenes; test: Antimicrobial activity against Enterobacter aerogenes EA294 after 18 hrs by rapid INT colorimetric assay; details: EA294, 18 h; how it was run: as §3
[20] = test system: Klebsiella aerogenes; test: Antimicrobial activity against Enterobacter aerogenes EA3 after 18 hrs by rapid INT colorimetric assay; details: EA3, 18 h; how it was run: as §2
[21] = test system: Klebsiella aerogenes; test: Antimicrobial activity against Enterobacter aerogenes EA289 after 18 hrs by rapid INT colorimetric assay in presence of efflux pump inhibitor phenylalanine arginine; details: EA289, 18 h
[22] = test system: Escherichia coli; test: Antimicrobial activity against Escherichia coli AG100 after 18 hrs by rapid INT colorimetric assay in presence of efflux pump inhibitor phenylalanine arginine; details: AG100, 18 h
[23] = test system: Klebsiella pneumoniae; test: Antimicrobial activity against Klebsiella pneumoniae KP55 after 18 hrs by rapid INT colorimetric assay; details: KP55, 18 h; how it was run: as §2
[24] = test system: Escherichia coli; test: Antimicrobial activity against tetracycline-resistant Escherichia coli AG100A after 18 hrs by rapid INT colorimetric assay in presence of efflux pump inhibitor phenylalanine arginine; how it was run: as §1
[25] = test system: Klebsiella aerogenes; test: Antimicrobial activity against Enterobacter aerogenes EA-CM64 after 18 hrs by rapid INT colorimetric assay; details: EA-CM64, 18 h; how it was run: as §3
[26] = test system: Klebsiella aerogenes; test: Antimicrobial activity against Enterobacter aerogenes EA298 after 18 hrs by rapid INT colorimetric assay in presence of efflux pump inhibitor phenylalanine arginine; details: EA298, 18 h
[27] = test system: Escherichia coli; test: Antimicrobial activity against Escherichia coli AG100A after 18 hrs by rapid INT colorimetric assay; how it was run: as §3
[28] = test system: Enterobacter cloacae; test: Antimicrobial activity against Enterobacter cloacae Ec1194 after 18 hrs by rapid INT colorimetric assay; details: Ec1194, 18 h; how it was run: as §2
[29] = test system: Escherichia coli; test: Antimicrobial activity against tetracycline-resistant Escherichia coli AG102 after 18 hrs by rapid INT colorimetric assay; details: AG102, 18 h; how it was run: as §3
[30] = test system: Pseudomonas aeruginosa; test: Antimicrobial activity against Pseudomonas aeruginosa PAO1 after 18 hrs by rapid INT colorimetric assay in presence of efflux pump inhibitor phenylalanine arginine; details: PAO1, 18 h
[31] = test system: Klebsiella aerogenes; test: Antimicrobial activity against Enterobacter aerogenes EA289 after 18 hrs by rapid INT colorimetric assay; details: EA289, 18 h; how it was run: as §2
[32] = test system: Escherichia coli; test: Antimicrobial activity against Escherichia coli ATCC 10536 after 18 hrs by rapid INT colorimetric assay in presence of efflux pump inhibitor phenylalanine arginine beta-naphthylamide; details: ATCC 10536, 18 h; how it was run: as §1
[33] = test system: Pseudomonas aeruginosa; test: Antimicrobial activity against Pseudomonas aeruginosa PA124 after 18 hrs by rapid INT colorimetric assay; details: PA124, 18 h; how it was run: as §3
[34] = test system: Klebsiella aerogenes; test: Antimicrobial activity against Enterobacter aerogenes ATCC 13048 after 18 hrs by rapid INT colorimetric assay in presence of efflux pump inhibitor phenylalanine arginine; details: ATCC 13048, 18 h
[35] = test system: Enterobacter cloacae; test: Antimicrobial activity against Enterobacter cloacae Ec07769 after 18 hrs by rapid INT colorimetric assay in presence of efflux pump inhibitor phenylalanine arginine; details: Ec07769, 18 h
[36] = test system: Klebsiella pneumoniae; test: Antimicrobial activity against Klebsiella pneumoniae KP55 after 18 hrs by rapid INT colorimetric assay in presence of efflux pump inhibitor phenylalanine arginine; details: KP55, 18 h
[37] = test system: Klebsiella pneumoniae; test: Antimicrobial activity against Klebsiella pneumoniae ATCC 11296 after 18 hrs by rapid INT colorimetric assay; details: ATCC 11296, 18 h; how it was run: as §3
[38] = test system: Klebsiella pneumoniae; test: Antimicrobial activity against Klebsiella pneumoniae ATCC 11296 after 18 hrs by rapid INT colorimetric assay in presence of efflux pump inhibitor phenylalanine arginine; details: ATCC 11296, 18 h
[39] = test system: Escherichia coli; test: Antimicrobial activity against Escherichia coli AG100A after 18 hrs by rapid INT colorimetric assay in presence of efflux pump inhibitor phenylalanine arginine
[40] = test system: Klebsiella aerogenes; test: Antimicrobial activity against Enterobacter aerogenes EA294 after 18 hrs by rapid INT colorimetric assay in presence of efflux pump inhibitor phenylalanine arginine; details: EA294, 18 h
[41] = test system: Enterobacter cloacae; test: Antimicrobial activity against Enterobacter cloacae Ec07769 after 18 hrs by rapid INT colorimetric assay; details: Ec07769, 18 h; how it was run: as §2
[42] = test system: Klebsiella aerogenes; test: Antimicrobial activity against Enterobacter aerogenes EA298 after 18 hrs by rapid INT colorimetric assay; details: EA298, 18 h; how it was run: as §3

Measured: MIC

CCn1cc(C(=O)O)c(=O)c2cc(F)c(N3CCNCC3)cc21 [NORFLOXACIN]
2 µg/mL: [4] | [6]
4 µg/mL: [7] | [25]
0.03 µg/mL: [27] | [32]
0.25 µg/mL: [11] | [18] | [24] | [34]
0.007 µg/mL: [39]
256 µg/mL: [12] | [17]
1 µg/mL: [5] | [29] | [30] | [37]
0.06 µg/mL: [13]
16 µg/mL: [2] | [23]
> 256 µg/mL: [35] | [41]
32 µg/mL: [1] | [9] | [28] | [40]
0.5 µg/mL: [38]
0.12 µg/mL: [8] | [14] | [16] | [22]
8 µg/mL: [26] | [36] | [42]
64 µg/mL: [15] | [19] | [33]
128 µg/mL: all other assays above

CC1=C(c2c(C)cc(O)c3c2C(=O)C(c2c(O)c4c(C)cccc4oc2=O)=C(c2c(O)c4c(C)cccc4oc2=O)C3=O)C(=O)c2c(O)cccc2C1=O [DIOSPYRONE]
0.24 µg/mL: [24]
8 µg/mL: [21] | [35] | [36] | [40]
0.12 µg/mL: [39]
1 µg/mL: [9] | [22]
32 µg/mL: [2] | [13] | [28] | [34] | [37] | [42]
64 µg/mL: [3] | [4] | [14] | [15] | [23] | [29] | [33]
4 µg/mL: [7] | [16] | [27] | [30]
2 µg/mL: [1] | [11] | [32] | [38]
16 µg/mL: [5] | [6] | [10] | [26]
128 µg/mL: all other assays above

CC(C)=CCc1c(O)ccc(C(=O)/C=C/c2ccc(O)cc2)c1O [ISOBAVACHALCONE]
8 µg/mL: [10] | [11] | [16] | [24] | [35] | [42]
16 µg/mL: [2] | [3] | [21] | [27] | [30] | [34]
128 µg/mL: [13] | [20] | [41]
32 µg/mL: [15] | [19] | [23] | [37]
0.5 µg/mL: [7] | [22] | [26] | [40]
0.25 µg/mL: [39]
> 256 µg/mL: [25]
2 µg/mL: [32]
256 µg/mL: [6] | [8] | [12] | [18] | [31]
4 µg/mL: [9] | [36] | [38]
1 µg/mL: [1]
64 µg/mL: all other assays above
